Source: ChEMBL document CHEMBL1126563, “The inophyllums, novel inhibitors of HIV-1 reverse transcriptase isolated from the Malaysian tree, Calophyllum inophyllum Linn” (J Med Chem, 1993)

Legend:
[1] = target: Human immunodeficiency virus type 1 reverse transcriptase (Human immunodeficiency virus 1, UniProt Q72547); test: Inhibitory concentration against HIV-1 reverse transcriptase in scintillation proximity assay
Procedure, shortened: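 Recombinant purified HIV-1 RT (2 nM) with 39 nM 50-mer RNA template annealed to biotinylated 17-mer DNA primer; 75 nM dATP, dCTP, dGTP and [3H]TTP. Buffer 50 mM Tris-HCl pH 8.0, 80 mM KCl, 10 mM MgCl2, 10 mM DTT, 0.012% CHAPS. Enzyme, template-primer and inhibitor (90 μM–0.01 nM) preincubated 15 min at 37 °C; reaction 10 min at 37 °C, EDTA stop, streptavidin scintillant beads, scintillation counting.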

MOLT-4 = test: Tested for cytotoxicity in Molt-4 cells by XTT assay; assay type: functional, cell-based; settings: Homo sapiens
Procedure, shortened: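 Molt-4 cells plated at 3×10^4 cells/well with compound; on day 7 XTT conversion to formazan measured, with trypan blue microscopic examination also used; IC50 derived.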

[2] = tested on: Human immunodeficiency virus 1; test: Anti-HIV activity against HIV-1 in Molt-4 cells using 7-day infective assay; assay type: functional, organism-based; settings: Human immunodeficiency virus 1, MOLT-4, 168 h
Procedure, shortened: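 Molt-4 cells (3×10^4) infected with 50 tissue culture infectious doses of HIV-1; compound added day 0, cultures refed days 1 and 4 with medium containing compound at initial concentration. On day 7 cells spun down and supernatant RT quantified by microassay; IC50 from RT quantitation.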

[3] = Selectivity index is the ratio of cytotoxicity in Molt-4 cells and anti-HIV- IC50; assay type: functional
Procedure, shortened: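 Selectivity index = cytotoxicity IC50 (XTT, Molt-4, day 7) divided by anti-HIV IC50 (RT quantitation in supernatant 7 days after HIV-1 infection of Molt-4 cells).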

[4] = target: Human immunodeficiency virus type 1 reverse transcriptase (Human immunodeficiency virus 1, UniProt Q72547, Y181C); test: Inhibitory concentration against HIV-1 reverse transcriptase mutant (Tyr-181 to Cys)
Procedure, shortened: (§1)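 Scintillation proximity assay for RNA-dependent DNA polymerase activity of recombinant purified RT. The template is a 50-mer RNA annealed at its 5'-end to a biotinylated 17-mer DNA primer. Buffer is 50 mM Tris-HCl pH 8.0 with 80 mM KCl, 10 mM MgCl2, 10 mM DTT and 0.012% CHAPS. Final levels are 2 nM RT, 39 nM template-primer, 75 nM each dATP/dCTP/dGTP/[3H]TTP, and inhibitor serially diluted over 90 μM–0.01 nM. RT, template-primer and inhibitor are preincubated 15 min at 37 °C. The reaction runs 10 min at 37 °C and is stopped with EDTA. Incorporated label is captured on streptavidin scintillant beads and counted to give IC50.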

[5] = target: Human immunodeficiency virus type 1 reverse transcriptase (Human immunodeficiency virus 1, UniProt Q72547, Y181L); test: Inhibitory concentration against HIV-1 reverse transcriptase mutant (Tyr-181 to Leu); procedure, shortened: as §1

Row | Structure (SMILES) | IC50 [1] [µM] | IC50 (MOLT-4) [µM] | further results
1 | C[C@@H]1C(=O)c2c(O)c(/C(=C\C(=O)O)c3ccccc3)c3c(c2O[C@@H]1C)C=CC(C)(C)O3 | > 100 |  | 
2 | CC1=Cc2c(c3c(c4c(-c5ccccc5)cc(=O)oc24)OC(C)(C)C=C3)O[C@@H]1C | 9 |  | 
3 | C[C@H]1Oc2c3c(c(/C(=C\C(=O)O)c4ccccc4)c(O)c2C(=O)[C@@H]1C)OC(C)(C)C=C3 | > 100 |  | 
4 | C[C@@H]1C(=O)c2c(c3c(c4c(-c5ccccc5)cc(=O)oc24)OC(C)(C)C=C3)O[C@@H]1C | 100 | 6.2 | 
5 | C[C@H]1[C@@H](C)Oc2c3c(c4c(-c5ccccc5)cc(=O)oc4c2[C@@H]1O)OC(C)(C)C=C3 | 11 | 15 | 
6 | CC(=O)O[C@@H]1c2c(c3c(c4c(-c5ccccc5)cc(=O)oc24)OC(C)(C)C=C3)O[C@H](C)[C@H]1C | 0.72 |  | 
7 | C[C@H]1Oc2c3c(c4c(-c5ccccc5)cc(=O)oc4c2C(=O)[C@@H]1C)OC(C)(C)C=C3 | 10 | 18 | 
8 | CC(=O)O[C@H]1c2c(c3c(c4c(-c5ccccc5)cc(=O)oc24)OC(C)(C)C=C3)O[C@H](C)[C@H]1C | > 100 |  | 
9 | CC(C)=CCN1Cc2cc(Cl)cc3[nH]c(=S)n(c23)C[C@@H]1C | 0.7 | 19 | IC50 [2]: 0.19 µM; Selectivity index [3]: 100
10 | C[C@@H]1[C@H](C(=O)c2ccc(Br)cc2)c2c(c3c(c4c(-c5ccccc5)cc(=O)oc24)OC(C)(C)C=C3)O[C@@H]1C | 46 |  | 
11 | CC1[C@H](O)c2c(c3c(c4c(-c5ccccc5)cc(=O)oc24)O[C@H]2[C@@H]3C2(C)C)O[C@@H]1C (single isomer, unassigned) | 70 |  | 
12 | C[C@@H]1[C@H](O)c2c(c3c(c4c(-c5ccccc5)cc(=O)oc24)OC(C)(C)C=C3)O[C@@H]1C | 30 | 33 | 
13 | C[C@H]1[C@H](O)c2c(c3c(c4c(-c5ccccc5)cc(=O)oc24)OC(C)(C)C=C3)O[C@@H]1C | 0.038 | 55 | IC50 [2]: 1.4 µM; IC50 [4]: 0.16 µM; IC50 [5]: 0.41 µM; Selectivity index [3]: 39
14 | C[C@@H]1[C@@H](C)Oc2c3c(c4c(-c5ccccc5)cc(=O)oc4c2[C@@H]1O)OC(C)(C)C=C3 | 0.13 | 25 | IC50 [2]: 1.6 µM; Selectivity index [3]: 16
15 | CC1[C@H](O)c2c(c3c(c4c(-c5ccccc5)cc(=O)oc24)O[C@@H]2[C@H]3C2(C)C)O[C@@H]1C (single isomer, unassigned) | > 100 |  | 
